Source: PubChem (several laboratories)
An excerpt weighted towards active compounds, which were near 3.1% of everything screened.
HSF-1 act = HSF-1 activators, primary screen, NIH3T3-HGL cells, MG132 stress, luminescence, single point; NIH3T3-HGL HSF-1 luciferase reporter, 8 h; 100% = twice DMSO control signal; activation, % at 9 µM; 300,000 compounds, 1.7% hits; AID 504408, 2011;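 active = mean replicate activation of at least 50% with a set share of replicates each reaching 50%; inconclusive = only one of those two conditions met; inactive = mean below 50% and too few replicates reaching it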;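 also: 0% = median of the neutral control wells and 100% = twice that signal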
Hsp70 act = Hsp70 transcriptional activators, primary screen, cell-based, HeLa, Hsp70 promoter luciferase, luminescence, 10 µM. HeLa Hsp70 promoter luciferase reporter; scaled: vehicle 0, proteasome-inhibitor control 100%. activation, % at 10 µM. 200,000 compounds, 0.04% hits. AID 1203, 2008;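 active = activation above the mean across all tested compounds plus 3 SD, cutoff set per campaign, cut at about 5.5% in these data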;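 also: 100% = MG132 at 30 µM as the positive control and 0% = DMSO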
HSF1 inhib = HSF1 inhibitors in luciferase reporter cells, primary screen, cell-based, NIH3T3, luminescence; activity change, negative = inhibition, % at 7.5 µM (by protocol); NIH3T3-HGL HSE-luciferase, MG132-induced, luminescence 8 h; hits give low values; 300,000 compounds, 0.77% hits;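 active = more than half of replicate wells show activity change below -50%, luminescence cut by over half; inconclusive = some wells, but at most half, below -50%; inactive = no replicate well below -50%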;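 also: luciferase reports HSF-1 transcriptional activity via heat shock element; 0% = median of DMSO wells and -100% = zero luminescence signal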
TbHK1 inh = Trypanosoma brucei hexokinase 1 inhibitors, primary screen, biochemical, G6PDH-coupled NADH absorbance, MLSCN library. inhibition, % at 10 µM. 220,000 compounds, 0.11% hits. recombinant TbHK1, G6PDH-coupled NADH A340;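 active = inhibition of 50% or more in the single-dose primary screen; inactive = inhibition below 50%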
HKDC1 inhibitor = HKDC1 hexokinase inhibitors, primary screen, biochemical, fluorescence, uHTS; recombinant HKDC1, G6PDH/diaphorase resazurin coupled fluorescence; inhibition, % at 20 µM; Q2TB90; 340,000 compounds, 0.16% hits; AID 493160, 2011;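 active = inhibition above about 35% when tested at 20 µM, limit read from the data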;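 also: plate controls were DMSO wells with enzyme for no effect and DMSO wells lacking enzyme for full effect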
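Test system: recombinant HKDC1 (HK5) hexokinase enzyme, produced in-house; Amount: enzyme 5 µg/mL final; Buffer or medium: Tris pH 8.0 buffer with MgCl2, Tween-20, BSA, BME; Reagent: glucose and ATP substrates; Doses: 20 µM test compound, 1% DMSO; Incubation: 90 min reaction incubation at room temperature, dark; Detection: resorufin fluorescence at 613 nm.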
HSP90 inh = HSP90 inhibitors, primary screen, cell lysate, luminescence; Heat shock protein HSP 90 (rabbit reticulocyte lysate; luciferase refolding); Rabbit reticulocyte lysate, luciferase refolding luminescence, 3 h; 290,000 compounds, 0.91% hits; inhibition, % at 5.6 µM; AID 1789, 2009;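 active = inhibition above the screen-wide mean plus 3 SD, computed separately per campaign, cut at about 16% in these data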;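 also: 0% = DMSO wells and 100% = 60 µM geldanamycin wells; inhibitors lower the luminescence because luciferase stays unfolded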
Active calls of the source: *; ? = inconclusive; nt = not tested or not shown.

SMILES | HSF-1 act | Hsp70 act | HSF1 inhib | TbHK1 inh | HKDC1 inhibitor | HSP90 inh
N#CCCN1CCN(C(=S)c2ccc(-c3ccc(Cl)c(Cl)c3)o2)CC1 | 100* | 0 | 61 | -20 | 10 | 0
Oc1[nH]c2ccc(Br)cc2c1N=NC(=S)NCC1CCCO1 (centres undefined) | -11 | nt | -8 | -32 | 8 | 3
Cc1cc(C)n(CCC(=O)N2CCCC(Nc3ccc(F)cc3)C2)n1 (centres undefined) | 0 | nt | 0 | nt | 0 | -5
O=C(CCCSc1nc2ccccc2[nH]1)N1CCN(c2ccc([N+](=O)[O-])cc2)CC1 | 73* | 0 | 23 | -11 | -1 | 5
COc1ccc(/C=N/Nc2nnc(C)n2N)cc1OC(C)=O | 80* | nt | 40 | nt | 0 | 3
Cc1cc(C)c2c(n1)sc1c(=O)[nH]c(SCc3ccccc3)nc12 | -91 | 0 | -89* | -6 | -5 | -1
Cc1[nH]n(-c2ccccc2)c(=O)c1C=NCc1ccncc1 | 1 | nt | 1 | -26 | -1 | -3
CCOC(=O)c1c(NC(=O)CSc2nnc(Cc3ccccc3)o2)sc(C(C)=O)c1C | 28 | 0 | 6 | -14 | 1 | 0
Cc1ccc2nc(N3CCN(C)CC3)c(C#N)cc2c1 | 12 | 0 | -2 | -4 | -1 | -2
COc1ccc(-c2cc(C(=O)Nc3ccc(C)c(N)c3)c3ccccc3n2)cc1 | 74* | nt | 21 | nt | 0 | 2
O=C(Nc1ccc(N2C(=O)C3C4C=CC(C4)C3C2=O)cc1)Nc1nncs1 (centres undefined) | -89 | nt | -86* | nt | 2 | nt
CCCC(C(=O)Nc1ccc2c(C)cc(=O)oc2c1)c1ccccc1 (centres undefined) | -17 | nt | -2 | nt | 0 | -4
CCOCCc1nn2c(=O)cc(CSCC(=O)Nc3cc(C)cc(C)c3)nc2s1 | 6 | nt | 5 | nt | 3 | 1
CCOC(=O)C1(Cc2ccc(OC)cc2)CCN(C(=O)c2cc3ccccc3[nH]2)CC1 | 77* | 0 | 56 | 3 | 0 | 0
CCOC(=O)C(=O)Nc1nccs1 | 4 | 0 | -6 | 0 | -7 | -4
CC(C)NC1=C(Cl)C(=O)c2ccccc2C1=O | 70* | 0 | 51 | -8 | 8 | 10
O=C1C(C=Nc2ccccc2O)=C(O)c2ccccc21 | 36 | 0 | 15 | -7 | 1 | 17*
Cc1ccc(/C(N)=N/OC(=O)c2ccc(F)cc2)cc1 | ? | 0 | 23 | 0 | 13 | -3
Cc1ccc2c(c1)C1C=CCC1C(C(=O)O)N2 (centres undefined) | 13 | 0 | 1 | 16 | nt | -1
COc1ccc(Br)c(C(=O)NCC2CCCCC2)c1 | 0 | nt | 0 | nt | -5 | -3
COc1ccc(S(=O)(=O)N2CCCCC2)cc1NC(=O)c1cccc(S(=O)(=O)N2CC(C)OC(C)C2)c1 (centres undefined) | nt | nt | nt | nt | 0 | nt
COc1cccc(N/C=C/C(=O)c2ccc(Cl)cc2)c1 | 12 | 0 | 2 | 4 | -8 | -6
CN(CC(O)COc1ccc2ccccc2c1)C1CCCCC1 (centres undefined) | 4 | nt | -5 | nt | -6 | 2
CCOC(=O)c1c(C)[nH]c(C(=O)OCC(=O)Nc2ccccc2)c1C | nt | nt | nt | nt | -4 | nt
CNC(=O)c1ccc(S(=O)(=O)c2ccc(Cl)cc2)c(NC(C)=O)c1 | -28 | nt | -10 | nt | -2 | 0
SMILES | HSF-1 act | Hsp70 act | HSF1 inhib | TbHK1 inh | HKDC1 inhibitor | HSP90 inh
CCOC(=S)SCC(=O)Nc1nc(-c2ccccc2)cs1 | 67* | 0 | 35 | -1 | 2 | 4
C[C@@H]1CN(C(=O)c2cc(COc3cccc(C(F)(F)F)c3)on2)C[C@H](C)O1 | 95* | nt | 56 | nt | 1 | -2
CCOc1ccc(NC(=O)C(C)SC(N)=O)cc1 (centres undefined) | -70 | 0 | -60* | -1 | -5 | -1
O=C(CSC(=S)N1CCCCC1)Nc1nc(-c2ccccc2)c(-c2ccccc2)o1 | 14 | -1 | -3 | 2 | 14 | -1
c1ccc(-n2cc(CN3CCC(N4CCOCC4)CC3)c(-c3ccc4c(c3)OCO4)n2)cc1 | -3 | 0 | -4 | -2 | -4 | -4
COc1ccccc1CNC(=O)CCNS(=O)(=O)/C=C/c1ccc(C)cc1 | nt | nt | nt | nt | -1 | nt
COc1cc(C=O)ccc1OC(=O)c1ccc(C(C)C)cc1 | -93 | 0 | -91* | -7 | 2 | -2
